HCV NS3 hel inh – blocks Hepatitis C virus NS3 helicase unwinding; NS3 helicase DNA unwinding, Cy5 molecular beacon fluorescence; inhibition, % at 10.9 µM; actives 0.56% (n = 290,000); AID 1800;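 active means inhibition above the mean of all tested compounds plus 3 SD, set per campaign, cut at about 35% in these data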;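 further: 0% = DMSO wells and 100% = thioflavine S control wells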
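Control set: DMSO versus 110 µM thioflavine S; Material: NS3 helicase fragment of HCV; Measured by: Cy5 fluorescence at 0 and 60 min, beacon hairpin quenching; Read-out basis: percent inhibition from t60/t0 fluorescence ratio; Times: reaction time 60 min, 25 °C; Repeats: single replicate; Compound dosing: single dose, 10.9 µM nominal final, DMSO 0.8% final.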
DNA FID counter – displaces DNA intercalator in HCV helicase counter-screen. actives 0.17% (n = 290,000). inhibition, % at 7.9 µM. AID 1845. DNA fluorescent intercalator displacement, fluorescence; in the data active means inhibition above about 37%;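 further: 0% = vehicle and 100% = reference compound; higher means more ethidium bromide displaced from hairpin DNA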
pCIP destab – p/CIP protein destabilization. actives 0.01% (n = 290,000). AID 1984. decrease of EGFP signal, % at 10 µM. F442A p/CIP-EGFP cells, EGFP fluorescence, 16 h. Q05BA5;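 active means EGFP signal decrease of at least 30% at 10 µM or well 3 SD below plate mean, unless failing retest; inactive means the rest, including hits failing retest or dose response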
GPR7 antagonist – human neuropeptides B/W receptor 1 antagonism | P48145 | GPR7-expressing cells, fluorescence antagonist assay | inhibition, % at 4.4 µM | actives 1.1% (n = 290,000); in the data active means inhibition above about 16%, passing the limit was not always enough;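 further: cells stimulated with the agonist NPW; 0% = agonist with vehicle and 100% = vehicle without agonist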
Target sequence (P48145 whole entry, looked up): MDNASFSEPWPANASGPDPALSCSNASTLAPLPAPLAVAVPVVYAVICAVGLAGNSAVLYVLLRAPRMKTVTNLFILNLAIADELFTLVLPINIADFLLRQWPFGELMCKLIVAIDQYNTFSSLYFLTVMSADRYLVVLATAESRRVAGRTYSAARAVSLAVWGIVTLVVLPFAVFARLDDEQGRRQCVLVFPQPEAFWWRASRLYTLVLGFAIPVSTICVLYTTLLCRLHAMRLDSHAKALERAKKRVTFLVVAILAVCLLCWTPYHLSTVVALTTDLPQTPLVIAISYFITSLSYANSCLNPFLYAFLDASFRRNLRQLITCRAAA
core dimer inh – blocks dimerization of HCV core protein; actives 0.33% (n = 300,000); inhibition, % at 5 µM; TR-FRET GST/Flag-core106 dimerization, 1536-well; AID 1899;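 active means inhibition above the mean of all tested compounds plus 3 SD, set per screening campaign, cut at about 45% in these data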
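Test system: GST/Flag-tagged HCV core106 proteins; Medium: KF-containing HEPES buffer, pH 7.45, DTT, CHAPS, BSA; Times: compound-protein-antibody incubation 4 h at 22.5 °C; Detection: TR-FRET 671 and 617 nm emission; Benchmarks: wells lacking GST-core106 and wells with excess unlabelled core106.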
GPR7 antag conf – human GPR7 antagonism, confirmation assay; shares compounds with GPR7 antagonist; GPR7-expressing cells, calcium fluorescence antagonist mode; inhibition, % at 4.4 µM; actives 52% (n = 2,400); in the data active means inhibition above about 24%;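 further: stimulated with the GPR7 agonist NPW; 0% = agonist plus vehicle and 100% = vehicle alone without agonist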
MCHR1 antagonist – antagonizes human MCHR1, a GPR7 antagonist counter-screen; AID 2148; shares compounds with GPR7 antagonist; inhibition, % at 4.4 µM; actives 62% (n = 2,400); MCHR1-expressing cells, fluorescence antagonist assay; in the data active means inhibition above about 22%;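 further: 0% = vehicle with agonist and 100% = vehicle without agonist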
* marks the source's active call; other numbers are inactive results; nt = not tested or not shown. Most compounds without a hit are left out; they make up all but 1.9% or so of the library.

SMILES | HCV NS3 hel inh | DNA FID counter | pCIP destab | GPR7 antagonist | core dimer inh | GPR7 antag conf | MCHR1 antagonist
CN(C)CCCn1c2c(c(SCC(=O)Nc3cccc4ccccc34)nc1=O)CCCC2 | nt | nt | nt | nt | 4.4 | nt | nt
Cc1ccc(N2CCN(C(=S)Nc3ccccc3C)CC2)cc1 | 6.0 | -9.4 | -15.9 | -15.9 | 11.5 | nt | nt
Cc1cc(Cl)ccc1C(=O)C1CCCN(C(=O)CN2CCOC2=O)C1 (configuration not stated) | 4.0 | -15.9 | -8.1 | -8.6 | nt | nt | nt
C=CCn1c(=O)c(CCC(=O)Nc2ccc(N3CCOCC3)cc2)nc2cc(C(F)(F)F)ccc21 | -4.9 | -30.5 | -10.8 | 0.7 | -4.2 | nt | nt
COc1cccc(Cn2cccc(NC(=O)Nc3cccc(C#N)c3)c2=O)c1 | 16.0 | -8.0 | -12.1 | 26.8* | -0.2 | 25.6* | 66.7*
O=C(Nc1ccsc1C(=O)O)c1ccc(Cl)cc1 | 8.0 | -0.5 | 1.4 | 46.0* | 6.8 | 3.2 | 5.2
CCNC(=O)COC(=O)c1ccc(-n2nc(C)cc2C)cc1 | -1.9 | -4.1 | -4.6 | -9.1 | 4.7 | nt | nt
CC(C)Cc1ccc(C(C)C(=O)Nc2nccs2)cc1 (configuration not stated) | -0.5 | -13.0 | -3.0 | 62.7* | 2.0 | 77.6* | 78.3*
O=[N+]([O-])c1ccc2nc(-c3ccccc3[N+](=O)[O-])[nH]c2c1 | -3.1 | 3.4 | 0.1 | 25.0* | -8.9 | 3.0 | 3.7
CCOc1ccc(N(C)S(=O)(=O)c2cc(-c3cc(C)no3)ccc2C)cc1 | -19.9 | -27.8 | 6.1 | 32.0* | 3.7 | 17.0 | 73.9*
O=C(CSc1nnc(-c2cccc(S(=O)(=O)N3CCCC3)c2)n1-c1ccccc1)Nc1ccc(C(=O)O)cc1 | 0.6 | -25.0 | 8.6 | 26.4* | 1.0 | 10.6 | 13.1
O=C(CSc1nc2ccc(NC(=O)CSc3nnnn3Cc3ccccc3)cc2s1)Nc1ccccc1 | -6.3 | 1.4 | 4.1 | -8.4 | 23.7 | nt | nt
COc1ccc(C2CC(c3ccccc3)=NN2c2ccc(C(N)=O)cc2)cc1 (configuration not stated) | -30.5 | -24.0 | -1.9 | -17.7 | 9.3 | nt | nt
Oc1ccc(/C=N/Nc2ccnc3cc(Cl)ccc23)cc1O | -15.2 | 19.1 | -10.4 | -17.1 | -8.4 | nt | nt
COc1ccc(CNCCC(c2ccccc2)c2ccc3c(c2)OCO3)cc1 (configuration not stated) | -103.9 | 36.6 | -6.1 | 40.7* | -2.5 | 45.8* | 64.2*
CC(=O)N1CN(C2CCCC2)Cc2c1sc1c2CCCC1 | 1.2 | -3.8 | -10.4 | 23.7* | -0.1 | 17.5 | 13.0
COC(=O)c1sc(N)c(C(=O)OC)c1COC(=O)c1c(C)noc1C | -3.4 | -15.7 | 2.5 | 23.0* | 0.8 | 8.6 | 14.9
O=C(/C=C/c1ccc(O)c([N+](=O)[O-])c1)c1ccc2ccccc2c1 | -2.5 | -10.5 | -5.9 | -16.8 | 16.6 | nt | nt
O=C(CSc1nnc(-c2cccc(S(=O)(=O)N3CCCC3)c2)n1-c1ccccc1)Nc1cccc(C(=O)O)c1 | 4.1 | -31.3 | -4.7 | -9.8 | 2.8 | nt | nt
CN1CCN(CC(=O)Nc2nc(-c3ccccc3)cs2)CC1 | 7.0 | 13.7 | -7.3 | -0.1 | -4.3 | nt | nt
CNC[C@@H](Cc1ccccc1)NC[C@@H](CC1CCCCC1)NCCCc1ccccc1 | -81.1 | 38.2* | -4.2 | 64.7* | -10.5 | 81.8* | 93.0*
O=C(O)CCn1c(SCCc2ccccc2)nc2ccccc21 | nt | nt | nt | nt | -12.4 | nt | nt
COc1cc(C(=O)OCc2cc(=O)oc3c(C)c(C)ccc23)ccc1OC(F)F | 1.0 | -3.5 | 1.7 | -12.4 | -3.2 | nt | nt
COc1cccc(NC(=O)c2nnn(Cc3ccc(Br)cc3F)c2N)c1 | -4.0 | 13.9 | -14.6 | 24.3* | -2.2 | 52.9* | 52.7*
O=C(Nc1ccccc1)c1cccc(N2C(=O)C3C4C=CC(C5CC45)C3C2=O)c1 (configuration not stated) | -4.7 | -40.5 | 3.7 | -10.2 | -0.2 | nt | nt
SMILES | HCV NS3 hel inh | DNA FID counter | pCIP destab | GPR7 antagonist | core dimer inh | GPR7 antag conf | MCHR1 antagonist
O=C(NC1CCCCCCC1)C1c2ccccc2C(=O)N1Cc1ccco1 (configuration not stated) | -3.9 | -17.4 | 2.1 | 39.4* | -7.8 | 25.3* | 16.8
COc1cccc(C2/C(=C(/O)c3ccc4c(c3)CC(C)O4)C(=O)C(=O)N2CC2CCCO2)c1 (configuration not stated) | 12.6 | -71.4 | -13.0 | 2.0 | nt | nt | nt
CCCC(C)C(=O)Nc1ncc(S(=O)(=O)c2ccc([N+](=O)[O-])cc2)s1 (configuration not stated) | 0.6 | 12.0 | 7.3 | 64.6* | 16.2 | 69.9* | 87.1*
O=C(NCCC(=O)N1CCC2(CC1)NCCc1[nH]cnc12)c1cccc(Cl)c1 | 24.9 | 6.5 | -0.2 | -19.1 | 8.7 | nt | nt
Cc1cccc(C)c1NC(=O)CN(C)CC(=O)Nc1ccccc1Oc1ccccc1 | -8.4 | -37.8 | 1.1 | 32.0* | 1.7 | 26.5* | 26.0*
N=c1c(C(=O)NCCc2ccccc2)cc2c(=O)n3ccccc3nc2n1CCCN1CCOCC1 | -12.0 | 29.6 | 15.3 | 36.6* | 2.7 | 34.6* | 16.7
O=C(CSc1ncnc2scc(-c3ccccc3)c12)N1CCN(c2ccccc2F)CC1 | 1.1 | -10.7 | 5.2 | 26.7* | 15.3 | 25.2* | 33.6*
CCOc1cc(/C=C2\CCn3c2nc2cc(Cl)ccc2c3=O)ccc1O | -24.0 | -20.3 | -7.6 | -0.6 | 14.1 | nt | nt
CSc1ccccc1OCc1cc(C(=O)N2CCC(Oc3cccnc3)CC2)no1 | -12.9 | -31.6 | -4.5 | 28.2* | 4.8 | 14.1 | 47.5*
N#CCCn1cc(/C=N/O)c(-c2ccc(-c3ccccc3)cc2)n1 | -10.2 | -7.8 | 4.2 | 27.2* | 1.6 | 30.6* | 41.9*
Cc1cc(C)cc(NC(=O)CCc2ccc(C)o2)c1 | 24.5 | -6.5 | -5.6 | 28.5* | 10.5 | -11.6 | 6.9
CCN(CC)c1ccc(S(=O)(=O)N2CCOCC2)cc1NC(=O)CNCc1ccccc1 | 14.6 | 5.3 | 0.5 | 24.2* | 0.5 | 31.4* | 28.7*
O=S(=O)(NCc1ccccc1)c1ccc(-n2cccn2)cc1 | 15.6 | -20.6 | -5.0 | -0.3 | 2.1 | nt | nt
COc1cccc2[nH]c3c(=O)n(CCN(C)C)cnc3c12 | nt | nt | -4.4 | nt | 3.4 | nt | nt
O=C(CN1CCN(C(=O)C2CCCO2)CC1)Nc1ccc(Br)cc1 (configuration not stated) | 11.1 | -11.5 | -20.3 | 0.3 | -4.7 | nt | nt
CCOC(=O)c1cc(-c2ccccc2)nc2c1c(C)nn2-c1ccccn1 | 0.2 | -12.6 | -4.6 | 45.9* | 11.9 | 27.9* | 33.5*
Clc1ccc(CN2CCc3c([nH]c4ccccc34)C2)cc1Cl | -64.1 | 5.6 | 0.6 | 53.3* | -12.1 | 72.8* | 33.0*
CCN(CC)CCCNc1ccc(-c2nnc(-c3ccc(OCC(C)C)cc3)o2)cn1 | -100.0 | 15.3 | -15.0 | 37.6* | -9.2 | 21.8 | 47.6*

Compound activity: PubChem BioAssay, several laboratories
